Test results: ChEMBL document CHEMBL1155169, “Influence of morbid obesity on the single-dose pharmacokinetics of daptomycin” (Antimicrob Agents Chemother, 2007)

Legend:
[1] = Volume of distribution in morbidly obese human at 461 mg infused over 30 mins; type: ADME, organism-based; settings: in vivo, iv
[2] = Cmax in morbidly obese human at 461 mg infused over 30 mins; type: ADME, organism-based; parameters: dose 461 mg; settings: in vivo, iv
[3] = Total clearance in normal weight human at 236 mg infused over 30 mins; type: ADME, organism-based; settings: in vivo, iv
In short: (§1)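 Adult females received 4 mg/kg daptomycin by total body weight, IV over 30 min. Plasma sampled to 24 h and assayed by HPLC-UV at 214 nm. Total clearance = dose/AUC0-∞ (trapezoidal AUC0-24 plus C24/kel). Normalized to total body weight, ideal body weight (45.5 + 2.3 × inches over 5 ft) or fat-free weight from bioelectric impedance.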

[4] = Cmin in morbidly obese human at 461 mg infused over 30 mins after 24 hrs; type: ADME, organism-based; settings: in vivo, iv, read-out: Cmin
[5] = Renal clearance per kg of fat-free weight in morbidly obese human at 461 mg infused over 30 mins; type: ADME, organism-based, Kidney; settings: in vivo, iv, read-out: CL_renal (converted)
In short: (§2)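 Adult females were given a single 30-min IV infusion (4 mg/kg total body weight). Bladder voided before dosing, then urine collected for 24 h. Urine and plasma assayed by HPLC-UV at 214 nm. Renal clearance = 24-h urinary amount / plasma AUC0-24. Normalized to total body weight, ideal body weight or bioimpedance fat-free weight.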

Homo sapiens [6] = species on record: Homo sapiens; assay: Volume of distribution per kg of total body weight in morbidly obese human at 461 mg infused over 30 mins; type: ADME, organism-based; settings: in vivo, iv, 0.5 h
Homo sapiens [7] = species on record: Homo sapiens; assay: Total clearance per kg of ideal body weight in normal weight human at 236 mg infused over 30 mins; type: ADME, organism-based; settings: in vivo, iv, 0.5 h; in short: as §1
[8] = Total clearance in morbidly obese human at 461 mg infused over 30 mins; type: ADME, organism-based; settings: in vivo, iv; in short: as §1
[9] = Renal clearance per kg of total body weight in morbidly obese human at 461 mg infused over 30 mins; type: ADME, organism-based, Kidney; settings: in vivo, iv, read-out: CL_renal (converted); in short: as §2
[10] = Protein binding in normal weight human serum at 236 mg infused over 30 mins; type: ADME, cell-free; settings: iv, read-out: PB (converted)
In short: (§3)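 Serum (separator tubes) was drawn at 0.5, 2 and 8 h after a single 30-min IV infusion of 4 mg/kg (total body weight) in adult females. Samples were spun at 1,500 × g for 10 min and stored at −80°C. Binding was measured by equilibrium dialysis, solid-phase extraction and LC-MS, linear over 1–250 μg/ml.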

Homo sapiens [11] = species on record: Homo sapiens; assay: Total clearance per kg of fat-free weight in normal weight human at 236 mg infused over 30 mins; type: ADME, organism-based; settings: in vivo, iv, 0.5 h; in short: as §1
[12] = Renal clearance per kg of ideal body weight in morbidly obese human at 461 mg infused over 30 mins; type: ADME, organism-based, Kidney; settings: in vivo, iv, read-out: CL_renal (converted); in short: as §2
[13] = AUC (0 to infinity) in morbidly obese human at 461 mg infused over 30 mins; type: ADME, organism-based; parameters: dose 461 mg, time infinity; settings: plasma, iv
In short: (§4)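 Single 30-min IV infusion at 4 mg/kg total body weight in adult females. Plasma sampled at 0.5, 1, 1.5, 2, 4, 8, 12 and 24 h and assayed by HPLC-UV at 214 nm. kel came from log-linear regression, giving t1/2 = ln2/kel. AUC0-∞ is the linear-trapezoidal AUC0-24 plus C24/kel.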

[14] = Half life in morbidly obese human at 461 mg infused over 30 mins; type: ADME, organism-based; settings: in vivo, iv; in short: as §4
[15] = Cmax in normal weight human at 236 mg infused over 30 mins; type: ADME, organism-based; parameters: dose 236 mg; settings: in vivo, iv
Homo sapiens [16] = species on record: Homo sapiens; assay: Volume of distribution per kg of ideal body weight in morbidly obese human at 461 mg infused over 30 mins; type: ADME, organism-based; settings: in vivo, iv, 0.5 h
Homo sapiens [17] = species on record: Homo sapiens; assay: Total clearance per kg of ideal body weight in morbidly obese human at 461 mg infused over 30 mins; type: ADME, organism-based; settings: in vivo, iv, 0.5 h; in short: as §1
[18] = Renal clearance per kg of fat-free weight in normal weight human at 236 mg infused over 30 mins; type: ADME, organism-based, Kidney; settings: in vivo, iv, read-out: CL_renal (converted); in short: as §2
[19] = Cmin in normal weight human at 236 mg infused over 30 mins after 24 hrs; type: ADME, organism-based; settings: in vivo, iv, read-out: Cmin
[20] = Renal clearance in normal weight human at 236 mg infused over 30 mins; type: ADME, organism-based, Kidney; settings: in vivo, iv, read-out: CL_renal (converted); in short: as §2
[21] = Renal clearance per kg of total body weight in normal weight human at 236 mg infused over 30 mins; type: ADME, organism-based, Kidney; settings: in vivo, iv, read-out: CL_renal (converted); in short: as §2
[22] = Protein binding in morbidly obese human serum at 461 mg infused over 30 mins; type: ADME, cell-free; settings: iv, read-out: PB (converted); in short: as §3
[23] = AUC (0 to infinity) in normal weight human at 236 mg infused over 30 mins; type: ADME, organism-based; parameters: dose 236 mg, time infinity; settings: plasma, iv; in short: as §4
[24] = Renal clearance per kg of ideal body weight in normal weight human at 236 mg infused over 30 mins; type: ADME, organism-based, Kidney; settings: in vivo, iv, read-out: CL_renal (converted); in short: as §2
[25] = Half life in normal weight human at 236 mg infused over 30 mins; type: ADME, organism-based; settings: in vivo, iv; in short: as §4
Homo sapiens [26] = species on record: Homo sapiens; assay: Volume of distribution per kg of total body weight in normal weight human at 236 mg infused over 30 mins; type: ADME, organism-based; settings: in vivo, iv, 0.5 h
Homo sapiens [27] = species on record: Homo sapiens; assay: Volume of distribution per kg of fat-free weight in morbidly obese human at 461 mg infused over 30 mins; type: ADME, organism-based; settings: in vivo, iv, 0.5 h
[28] = Cmax in human at 4 mg/kg of total body weight; type: ADME, organism-based; parameters: dose 4 mg/kg; settings: in vivo
[29] = Volume of distribution in normal weight human at 236 mg infused over 30 mins; type: ADME, organism-based; settings: in vivo, iv
[30] = Renal clearance in morbidly obese human at 461 mg infused over 30 mins; type: ADME, organism-based, Kidney; settings: in vivo, iv, read-out: CL_renal (converted); in short: as §2
Homo sapiens [31] = species on record: Homo sapiens; assay: Total clearance per kg of fat-free weight in morbidly obese human at 461 mg infused over 30 mins; type: ADME, organism-based; settings: in vivo, iv, 0.5 h; in short: as §1
Homo sapiens [32] = species on record: Homo sapiens; assay: Total clearance per kg of total body weight in morbidly obese human at 461 mg infused over 30 mins; type: ADME, organism-based; settings: in vivo, iv, 0.5 h; in short: as §1
Homo sapiens [33] = species on record: Homo sapiens; assay: Volume of distribution per kg of fat-free weight in normal weight human at 236 mg infused over 30 mins; type: ADME, organism-based; settings: in vivo, iv, 0.5 h
Homo sapiens [34] = species on record: Homo sapiens; assay: Total clearance per kg of total body weight in normal weight human at 236 mg infused over 30 mins; type: ADME, organism-based; settings: in vivo, iv, 0.5 h; in short: as §1
Homo sapiens [35] = species on record: Homo sapiens; assay: Volume of distribution per kg of ideal body weight in normal weight human at 236 mg infused over 30 mins; type: ADME, organism-based; settings: in vivo, iv, 0.5 h

CCCCCCCCCC(=O)N[C@@H](Cc1c[nH]c2ccccc12)C(=O)N[C@H](CC(N)=O)C(=O)N[C@@H](CC(=O)O)C(=O)N[C@@H]1C(=O)NCC(=O)N[C@@H](CCCN)C(=O)N[C@@H](CC(=O)O)C(=O)N[C@H](C)C(=O)N[C@@H](CC(=O)O)C(=O)NCC(=O)N[C@H](CO)C(=O)N[C@@H]([C@H](C)CC(=O)O)C(=O)N[C@@H](CC(=O)c2ccccc2N)C(=O)O[C@@H]1C
Vd [1]: 10 L | Cmax [2]: 67300 ng/mL | clearance [3]: 12.2 mL/min | concentration at 24 h [4]: 6550 ng/mL | CL renal at 0.5 h [5]: 0.153 mL/min | Vd (Homo sapiens [6]): 0.09 L | CL (Homo sapiens [7]): 0.013 L/h | clearance [8]: 13.7 mL/min | CL renal at 0.5 h [9]: 0.0733 mL/min | fraction unbound at 0.5 h [10]: 0.1 | CL (Homo sapiens [11]): 0.016 L/h | CL renal at 0.5 h [12]: 0.16 mL/min | AUC(0-inf) [13]: 581 µg·h/mL | half-life [14]: 8.68 h | Cmax [15]: 42300 ng/mL | Vd (Homo sapiens [16]): 0.19 L | CL (Homo sapiens [17]): 0.016 L/h | CL renal at 0.5 h [18]: 0.217 mL/min | concentration at 24 h [19]: 3390 ng/mL | CL renal at 0.5 h [20]: 9.83 mL/min | CL renal at 0.5 h [21]: 0.158 mL/min | fraction unbound at 0.5 h [22]: 0.112 | AUC(0-inf) [23]: 346 µg·h/mL | CL renal at 0.5 h [24]: 0.165 mL/min | half-life [25]: 7.72 h | Vd (Homo sapiens [26]): 0.13 L | Vd (Homo sapiens [27]): 0.18 L | Cmax [28]: 42300 ng/mL | Vd [29]: 7.69 L | CL renal at 0.5 h [30]: 8.33 mL/min | CL (Homo sapiens [31]): 0.015 L/h | CL (Homo sapiens [32]): 0.0071 L/h | Vd (Homo sapiens [33]): 0.18 L | CL (Homo sapiens [34]): 0.012 L/h | Vd (Homo sapiens [35]): 0.14 L
